Measurements as given in ChEMBL document CHEMBL1138845, “Design of non-nucleoside inhibitors of HIV-1 reverse transcriptase with improved drug resistance properties. 2” (J Med Chem, 2004).
pIC50: −log10 of the molar value.

Assays:
MT4 [1] = assay: Inhibitory concentration against nevirapine resistant strain (with Y181C mutation in HIV-1 RT gene) of human immunodeficiency virus type 1 was determined by MT-4 assay; type: functional, cell-based
HeLa [2] = assay: Inhibitory concentration against human immunodeficiency virus type 1 (with Y181C resistant mutation) was determined in HeLa-CD4 MAGI assay; type: functional, cell-based
Procedure, shortened: (§1)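 Tested against a panel of recombinant, isogenic HIV-1 viruses, wild type and NNRTI-resistant strains carrying engineered single or double RT mutations. The readout was IC50.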

[3] = tested on: Human immunodeficiency virus 1; assay: Inhibitory concentration against wild type human immunodeficiency virus type 1 was determined by recombinant virus assay; type: functional, organism-based
Procedure, shortened: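 Isogenic recombinant HIV-1 carrying wild-type RT, tested in parallel with a panel of NNRTI-resistant RT mutants built on the same background; activity reported as IC50.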

HeLa [4] = assay: Inhibitory concentration against human immunodeficiency virus type 1 (with K103N/Y181C resistant mutation) was determined in HeLa-CD4 MAGI assay; type: functional, cell-based; procedure, shortened: as §1
HeLa [5] = assay: Inhibitory concentration against human immunodeficiency virus type 1 (with K103N/V108I resistant mutation) was determined in HeLa-CD4 MAGI assay; type: functional, cell-based; procedure, shortened: as §1
HeLa [6] = assay: Inhibitory concentration against human immunodeficiency virus type 1 (with V108I resistant mutation) was determined in HeLa-CD4 MAGI assay; type: functional, cell-based; procedure, shortened: as §1
HeLa [7] = assay: Inhibitory concentration against human immunodeficiency virus type 1 (with V106A resistant mutation) was determined in HeLa-CD4 MAGI assay; type: functional, cell-based; procedure, shortened: as §1
HeLa [8] = assay: Inhibitory concentration against human immunodeficiency virus type 1 (with V108I/Y181C resistant mutation) was determined in HeLa-CD4 MAGI assay; type: functional, cell-based; procedure, shortened: as §1
MT4 [9] = assay: Inhibitory concentration against wild type human immunodeficiency virus type 1 was determined by MT-4 assay; type: functional, cell-based
HeLa [10] = assay: Inhibitory concentration against human immunodeficiency virus type 1 (with K103N/G190A resistant mutation) was determined in HeLa-CD4 MAGI assay; type: functional, cell-based; procedure, shortened: as §1
MT4 [11] = assay: Ratio of cytotoxic concentration to that of inhibitory concentration as selectivity index was determined by MT-4 assay; type: functional, Homo sapiens
Procedure, shortened: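 Index is the IC50 in uninfected MT4 cells divided by the antiviral IC50 in MT4 cells infected with wild-type HIV-1 or the nevirapine-resistant strain carrying RT mutation Y181C.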

HeLa [12] = assay: Inhibitory concentration against human immunodeficiency virus type 1 (with V106A/Y181C resistant mutation) was determined in HeLa-CD4 MAGI assay; type: functional, cell-based; procedure, shortened: as §1
HeLa [13] = assay: Inhibitory concentration against human immunodeficiency virus type 1 (with Y188C resistant mutation) was determined in HeLa-CD4 MAGI assay; type: functional, cell-based; procedure, shortened: as §1
HeLa [14] = assay: Inhibitory concentration against human immunodeficiency virus type 1 (with G190A resistant mutation) was determined in HeLa-CD4 MAGI assay; type: functional, cell-based; procedure, shortened: as §1
HeLa [15] = assay: Inhibitory concentration against human immunodeficiency virus type 1 (with K103N resistant mutation) was determined in HeLa-CD4 MAGI assay; type: functional, cell-based; procedure, shortened: as §1

Row | Compound | pIC50 (MT4 [1]) | pIC50 (HeLa [2]) | pIC50 [3] | pIC50 (HeLa [4]) | pIC50 (HeLa [5]) | pIC50 (HeLa [6]) | pIC50 (HeLa [7]) | pIC50 (HeLa [8]) | pIC50 (MT4 [9]) | pIC50 (HeLa [10]) | Ratio (MT4 [11]) | pIC50 (HeLa [12]) | pIC50 (HeLa [13]) | pIC50 (HeLa [14]) | pIC50 (HeLa [15])
1 | CCCc1c(OC2CCCCC2)c2cc(Cl)ccc2[nH]c1=O | 6.12 | 6.33 | 7.49 | < 5.70 | ~5.70 | 6.74 | 6.01 | 6.05 | 7.24 | 6.00 | >5000 | 5.96 | 7.92 | 7.27 | < 5.70
2 | CCCc1c(O)nc2ccc(OC(F)(F)F)cc2c1OC1CCCC1 | 5.60 | 6.00 | 6.57 | < 5.70 | < 5.70 | 6.52 | < 5.70 | < 5.70 | 6.42 | < 5.70 | >40000 | < 5.70 | 6.44 | 7.33 | < 5.70
3 | CC(C)Cc1c(O)nc2ccc(Cl)cc2c1OC1CCCC1 | 5.80 | 7.43 | 6.82 | < 5.70 | < 5.70 | 6.55 | 5.82 | 5.96 | 7.28 | < 5.70 | >40000 | < 5.70 | 7.23 | 7.38 | < 5.70
4 | CCCc1c(O)nc2ccc(F)cc2c1OC#CC1CC1 | 7.09 | 9.00 | 7.18 | 5.85 | < 5.70 | 6.80 | 6.36 | 6.43 | 7.14 | 6.31 | >8000 | 6.42 | 6.54 | 7.68 | < 5.70
5 | CCCc1c(O)nc2ccc(F)cc2c1OC1CCCC1 | 5.89 | 5.74 | 6.82 | < 5.70 | < 5.70 | 6.46 | < 5.70 | < 5.70 | 6.82 | < 5.70 | >40000 | < 5.70 | 7.38 | 6.43 | < 5.70
6 | CC(C)c1c(OC2CCCCC2)c2cc(Cl)ccc2[nH]c1=O | 6.44 | 5.85 | 7.42 | < 5.70 | < 5.70 | 6.96 | 5.96 | ~6.10 | 7.64 | 6.72 | >40000 | 6.37 | 7.92 | 7.57 | 6.77
7 | CCC(C)c1c(O)nc2ccc(Cl)cc2c1OC1CCCC1 (stereo not given) | 6.54 | 6.49 | 8.03 | < 5.70 | < 5.70 | 5.96 | < 5.70 | < 5.70 | 8.05 | < 5.70 | >40000 | ~5.70 | 6.17 | ~5.70 | 6.01
8 | CCCc1c(O)nc2ccc(Cl)cc2c1OC1CCCC1 | 5.77 | < 5.70 | 7.22 | < 5.70 | < 5.70 | 6.70 | 6.57 | 6.17 | 7.02 | < 5.70 | >40000 | < 5.70 | 7.51 | 7.60 | < 5.70
9 | CCCc1c(O)nc2ccc(Cl)cc2c1OCC1CCCCC1 | 5.89 | 6.16 | 5.92 | < 5.70 | < 5.70 | < 5.70 | < 5.70 | 6.00 | 5.29 | < 5.70 | >40000 | < 5.70 | 7.64 | 6.59 | < 5.70
10 | CCc1c(O)nc2ccc(F)cc2c1OC#CC1CC1 | 7.82 | 7.62 | 7.60 | 6.52 | 6.62 | 7.22 | 6.47 | 6.89 | 7.60 | 7.17 | >8000 | 6.64 | 7.00 | 8.22 | 6.38
11 | CCCc1c(O)nc2ccc(C#N)cc2c1OC1CCCC1 | 5.70 | 5.77 | 7.19 | < 5.70 | < 5.70 | 6.62 | 5.89 | < 5.70 | 6.92 | < 5.70 | >40000 | < 5.70 | 7.28 | 9.00 | < 5.70
12 | CCCc1c(O)nc2ccc(OC)cc2c1OC1CCCC1 | 4.62 | 6.15 | 6.38 | < 5.70 | < 5.70 | 6.27 | < 5.70 | < 5.70 | 6.00 | < 5.70 | >40000 | < 5.70 | 6.80 | 6.15 | < 5.70
13 | CCc1c(O)nc2ccc(Cl)cc2c1OC1CCCC1 | 5.99 | 8.22 | 7.14 | < 5.70 | < 5.70 | 6.59 | < 5.70 | 6.11 | 7.11 | 6.19 | >40000 | ~6.00 | 7.27 | 7.92 | < 5.70
14 | CCCc1c(O)nc2ccc(C)cc2c1OC1CCCC1 | 5.19 | 6.39 | 6.40 | < 5.70 | < 5.70 | 6.15 | < 5.70 | < 5.70 | 6.01 | < 5.70 | >40000 | < 5.70 | 6.62 | 6.82 | < 5.70
